This is an account of results in ChEMBL document CHEMBL1134796, “Indenopyrazoles as novel cyclin dependent kinase (CDK) inhibitors” (J Med Chem, 2001).

Assay [1] relates to HCT-116. The assay is described as follows: Inhibition of HCT116 cell proliferation. Type of assay: functional, cell-based. The settings on record: Homo sapiens. In short, it runs like this: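 HCT116 cells cultured with compound at increasing concentrations. At selected time points, cells fixed with trichloroacetic acid and stained with sulforhodamine B. Unbound dye washed off, and bound dye extracted for optical density reading.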

Assay [2] deals with Cyclin-dependent kinase 4/cyclin D1 (Homo sapiens, UniProt P11802). The assay is described as follows: Inhibition of Cyclin Dependent Kinase 4 cyclin D1. Type of assay: protein-complex assay. In short, it runs like this:
(§1)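 Lysates of insect cells expressing the cdk and its cyclin partner, run in kinase buffer with ³²P-ATP, GST-Rb fusion substrate and the compound at varying concentrations. Reaction stopped with excess EDTA. GST-Rb captured on GSH-Sepharose beads, washed, and counted by scintillation. IC50 is the concentration giving 50% inhibition of kinase activity.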

The test system of assay [3] is AG1523. The assay is described as follows: Cytotoxic effect on human AG1523 fibroblast cells. Format: functional, cell-based.
The target in assay [4] is Cyclin-dependent kinase 2/cyclin E (Homo sapiens, UniProt P24941). Nature of the assay: Inhibition of Cyclin-dependent kinase 2-cyclin E. Format: protein-complex assay. In short, it runs like this: as §1
Assay [5] addresses Tyrosine-protein kinase ABL1 (Homo sapiens, UniProt P00519). The assay is described as follows: Inhibition of c-Abl kinase.
Assay [6] concerns the target Protein kinase C (PKC). Nature of the assay: Inhibition of protein kinase C (PKC). Type of assay: protein assay.
Assay [7] in a line: Inhibition of protein kinase A (PKA).
In assay [8] the test system is Mus musculus. Nature of the assay: In vivo antitumor activity in mice at 30 mg/kg/day (dosing schedule Q1DX14); 8/8. Format: functional. In short, it runs like this: (§2)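 Female nude mice bearing HCT116 human colon carcinoma xenografts (1 × 10⁷ cells/animal, injected s.c. into the inguinal region). Drug was given ip once daily for 14 days, starting 7 days after cell injection. On day 15 after dosing, tumors were excised and weighed. Tumor growth inhibition index (%) = (1 − mean net tumor weight treated/control) × 100. Survivors reflect acute drug toxicity.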

For assay [9], the system named is Mus musculus. The assay is described as follows: In vivo antitumor activity in mice at 10 mg/kg/day (dosing schedule Q1DX14); 8/8. Type of assay: functional. In short, it runs like this:
as §2

Assay [10] relates to Mus musculus. The assay is described as follows: In vivo antitumor activity in mice at 30 mg/kg/day (dosing schedule Q1DX14). Format: functional. In short, it runs like this: (§3)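 Female nude mice carrying HCT116 human colon carcinoma xenografts, 1 × 10⁷ cells injected subcutaneously into the inguinal region. Drug given intraperitoneally once daily for 14 days, starting 7 days after cell injection. Tumors excised and weighed on day 15 post-dosing. Growth inhibition index (%) = (1 − mean net tumor weight treated/mean net tumor weight control) × 100.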

The test system of assay [11] is Mus musculus. Nature of the assay: In vivo antitumor activity in mice at 10 mg/kg/day (dosing schedule Q1DX14). Format: functional. The essentials: as §3
In assay [12] the test system is Mus musculus. Nature of the assay: In vivo antitumor activity in mice at 3 mg/kg/day (dosing schedule Q1DX14); 8/8. Format: functional. In short, it runs like this:
as §2

For assay [13], the system named is Mus musculus. Nature of the assay: In vivo antitumor activity in mice at 3 mg/kg/day (dosing schedule Q1DX14). Format: functional. In short, it runs like this:
as §3

Assay [14] deals with Mus musculus. Nature of the assay: In vivo antitumor activity in mice at 7.5 mg/kg/day (dosing schedule Q1DX14); 5/8. Format: functional. In short, it runs like this:
as §2

For assay [15], the system named is Mus musculus. Nature of the assay: In vivo antitumor activity in mice at 7.5 mg/kg/day (dosing schedule Q1DX14). Type of assay: functional. In short, it runs like this:
as §3

Assay [16] concerns Mus musculus. The assay is described as follows: In vivo antitumor activity in mice at 1 mg/kg/day (dosing schedule Q1DX14). Type of assay: functional. In short, it runs like this:
as §3

Assay [17] concerns Mus musculus. Nature of the assay: In vivo antitumor activity in mice at 1 mg/kg/day (dosing schedule Q1DX14); 8/8. Format: functional. The essentials: as §2

Chain of Cyclin-dependent kinase 4/cyclin D1 (P11802 whole entry, the tested form may be a part): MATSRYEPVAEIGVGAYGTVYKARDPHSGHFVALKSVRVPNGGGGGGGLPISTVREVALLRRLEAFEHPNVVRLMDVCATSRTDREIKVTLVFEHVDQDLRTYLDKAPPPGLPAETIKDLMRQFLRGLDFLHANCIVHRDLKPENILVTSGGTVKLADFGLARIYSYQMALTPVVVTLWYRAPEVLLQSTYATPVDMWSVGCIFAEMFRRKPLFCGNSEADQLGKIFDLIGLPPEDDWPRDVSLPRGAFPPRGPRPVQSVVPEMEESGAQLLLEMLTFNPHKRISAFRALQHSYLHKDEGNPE
Chain of Cyclin-dependent kinase 4/cyclin D1 (P24385 whole entry, further chain, the tested form may be a part): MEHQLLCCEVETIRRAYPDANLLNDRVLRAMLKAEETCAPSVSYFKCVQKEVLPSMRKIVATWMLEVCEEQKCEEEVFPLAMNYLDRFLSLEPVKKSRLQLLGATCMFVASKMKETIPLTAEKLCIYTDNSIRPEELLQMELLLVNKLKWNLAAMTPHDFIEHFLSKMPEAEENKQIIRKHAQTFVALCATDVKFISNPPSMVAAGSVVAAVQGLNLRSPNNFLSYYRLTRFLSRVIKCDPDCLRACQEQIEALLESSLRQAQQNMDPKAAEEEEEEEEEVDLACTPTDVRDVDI
Chain of Tyrosine-protein kinase ABL1 (P00519 whole entry): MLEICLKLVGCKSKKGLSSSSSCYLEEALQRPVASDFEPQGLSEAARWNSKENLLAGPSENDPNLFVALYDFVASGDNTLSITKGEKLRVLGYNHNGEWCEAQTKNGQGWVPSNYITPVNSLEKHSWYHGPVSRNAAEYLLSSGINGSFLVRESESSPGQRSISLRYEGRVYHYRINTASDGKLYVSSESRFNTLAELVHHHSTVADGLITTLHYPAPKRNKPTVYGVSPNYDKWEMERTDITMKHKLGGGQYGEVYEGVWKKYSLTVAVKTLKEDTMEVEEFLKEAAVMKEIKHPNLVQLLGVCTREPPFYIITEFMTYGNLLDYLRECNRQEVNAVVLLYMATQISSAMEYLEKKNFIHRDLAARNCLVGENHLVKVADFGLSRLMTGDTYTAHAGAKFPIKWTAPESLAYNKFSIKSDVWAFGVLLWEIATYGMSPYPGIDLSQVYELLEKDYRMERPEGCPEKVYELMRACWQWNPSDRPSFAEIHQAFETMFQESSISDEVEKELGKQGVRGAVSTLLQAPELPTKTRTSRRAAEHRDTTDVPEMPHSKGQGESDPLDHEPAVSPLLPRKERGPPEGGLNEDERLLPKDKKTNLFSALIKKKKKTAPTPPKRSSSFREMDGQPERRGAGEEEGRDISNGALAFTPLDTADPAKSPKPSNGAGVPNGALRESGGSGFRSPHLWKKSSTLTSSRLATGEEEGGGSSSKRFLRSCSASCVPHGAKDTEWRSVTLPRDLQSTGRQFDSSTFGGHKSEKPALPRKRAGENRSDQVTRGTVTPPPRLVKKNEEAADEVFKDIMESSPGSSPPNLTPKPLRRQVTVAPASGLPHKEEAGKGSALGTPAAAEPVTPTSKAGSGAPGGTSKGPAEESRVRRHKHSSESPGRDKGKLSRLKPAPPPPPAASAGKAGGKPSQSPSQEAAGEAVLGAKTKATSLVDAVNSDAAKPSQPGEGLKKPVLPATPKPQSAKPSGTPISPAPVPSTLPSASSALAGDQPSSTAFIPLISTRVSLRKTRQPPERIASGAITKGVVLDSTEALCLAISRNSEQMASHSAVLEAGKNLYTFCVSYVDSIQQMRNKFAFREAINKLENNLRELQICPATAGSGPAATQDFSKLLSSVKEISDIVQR

Broadly, the IC50 is the concentration that gives 50% inhibition. Take `COc1ccc(-c2[nH]nc3c2C(=O)c2c(NC(=O)Cc4ccc(N)cc4)cccc2-3)cc1`: the IC50 was 0.4 µM in [1], 0.48 µM in [2], more than 24 µM in assay [3] and 0.038 µM in assay [4].
As for `COc1ccc(-c2[nH]nc3c2C(=O)c2c(NC(=O)c4ccccc4)cccc2-3)cc1`, the IC50 in assay [2] was more than 250 µM; in assay [4], 41 µM.
For the compound `COc1ccc(-c2[nH]nc3c2C(=O)c2c(NC(=O)C(C)(C)C)cccc2-3)cc1`, the IC50 was 7.5 µM in assay [1], 45 µM in [2] and 2.1 µM in [4].
Turning to `COc1ccc(-c2[nH]nc3c2C(=O)c2c(NC(=O)C(C)C)cccc2-3)cc1`, the IC50 in assay [1] was 2.9 µM; in assay [2], 35 µM; in assay [3] it was more than 28 µM; in [4], 1.4 µM.
In the case of `COc1ccc(-c2[nH]nc3c2C(=O)c2ccccc2-3)cc1`, the IC50 was more than 725 µM in assay [5]; more than 725 µM in [6]; 45 µM in assay [2]; 26 µM in assay [4]; 239 µM in assay [7].
Broadly, the inhibition in vivo is how much of the control response was suppressed. Higher therefore signals strong suppression. Consider `COc1ccc(-c2[nH]nc3c2C(=O)c2c(NC=O)cccc2-3)cc1`, for which the No. survived in assay [8], in [9] and in assay [12] was 8 each time. In addition, the IC50 in [1] was 0.69 µM; in assay [2], 0.2 µM; in [3], more than 63 µM; in assay [4] it was 0.08 µM. The Tumor weight in assay [10] stood at 608 mg; in assay [11], 871 mg; in assay [13], 1171 mg. The compound also had an inhibition in vivo at 30 mg/kg/day in assay [10] of 43%. The same compound had an inhibition in vivo at 10 mg/kg/day in assay [11] of 19%. Further, the inhibition in vivo at 3 mg/kg/day in [13] was 0%.
For `COc1ccc(-c2[nH]nc3c2C(=O)c2c(NC(C)=O)cccc2-3)cc1`, the IC50 in [1] came to 2.7 µM; in [2], 0.45 µM; in assay [4], 0.27 µM.
For `CN1CCC(c2c(O)cc(O)c3c(=O)cc(-c4ccccc4Cl)oc23)[C@@H](O)C1` (mixture of isomers), the No. survived in assay [14] is recorded as 5. In assay [15], this compound came in with a Tumor weight of 538 mg and an inhibition in vivo at 7.5 mg/kg/day of 50%.
In assay [16], `CO[C@@]12[C@H](COC(N)=O)C3=C(C(=O)C(C)=C(N)C3=O)N1C[C@@H]1N[C@@H]12` [MITOMYCIN] came in with a Tumor weight of 455 mg and an inhibition in vivo at 1 mg/kg/day of 58%. The compound further had a No. survived in assay [17] of 8.
